Screening results from PubChem BioAssay.
The list is not random: actives were taken first. Their share in the collection is about 2.4%.
PREPL inh: human PREPL enzyme inhibition | Q4J6C6 | actives 0.68% (n = 320,000) | AID 2751 | recombinant PREPL, fluorescence polarization activity-based probe | inhibition, % at 5.96 µM; in the data active = inhibition above about 43%;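 also: 0% = enzyme with DMSO and 100% = wells lacking enzyme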
Tb MetRS inh: blocks T. brucei methionyl-tRNA synthetase activity. inhibition, % at 11.9 µM. actives 0.4% (n = 360,000). AID 624268. purified T. brucei MetRS, ATP depletion, Kinase-Glo luminescence;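 active = inhibition above a per-plate cutoff of the control wells' mean inhibition plus 3 SD, cut at about 5.5% in these data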;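 also: 0% = DMSO wells median and 100% = median of wells with control inhibitor compound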
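Measured by: Kinase-Glo luciferase luminescence reporting remaining unconsumed ATP. Material: purified T. brucei MetRS enzyme. Doses: 11.9 µM compound single dose, 0.9% DMSO. Medium: HEPES buffer containing pyrophosphatase, BSA, spermine, DTT. Times: 15 min preincubation, 2 h reaction, all 25 °C. Reagent: methionine, ATP and bulk E. coli tRNA.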
Neddylation inh: cullin neddylation inhibition; TR-FRET cullin neddylation, biochemical; actives 0.58% (n = 360,000); inhibition, % at 25 µM; P61081+Q13564; in the data active = inhibition above about 36%
CSN deneddyl inh: inhibitors of human CSN-mediated cullin deneddylation; Q92905; Purified CSN, SCF-Nedd8-OG deneddylation, fluorescence polarization; inhibition, % at 12.5 µM; actives 0.38% (n = 360,000); AID 651999;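 active = pattern-corrected inhibition above about 35%, with an unprinted fluorescence ratio check between 0.5 and 1.5, limit read from the data, passing the limit was not always enough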;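 also: 0% = enzyme with substrate and 100% = substrate without enzyme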
Target sequence (Q92905 whole entry, looked up, one chain of several): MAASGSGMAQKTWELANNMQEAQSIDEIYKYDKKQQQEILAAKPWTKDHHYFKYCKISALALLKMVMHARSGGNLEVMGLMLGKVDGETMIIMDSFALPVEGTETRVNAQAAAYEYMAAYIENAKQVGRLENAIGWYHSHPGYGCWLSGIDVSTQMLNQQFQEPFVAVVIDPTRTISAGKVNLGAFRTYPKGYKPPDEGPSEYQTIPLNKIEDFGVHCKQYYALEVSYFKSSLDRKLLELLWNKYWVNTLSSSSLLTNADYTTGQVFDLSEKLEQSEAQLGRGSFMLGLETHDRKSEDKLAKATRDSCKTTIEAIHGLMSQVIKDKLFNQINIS
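Schedule: reaction 90 min, room temperature / Assay system: HEK293T-derived human Csn5 enzyme / Input: Csn5 at 0.24 nM final / Measure: inhibition of Csn5 cleavage, % / Control set: substrate-only high control, full reaction low control / Technique: fluorescence polarization of the substrate / Buffer or medium: Tris/NaCl/DTT buffer, pH 7.5 / Reagent: SCFSkp2-Nedd8OG substrate at 10 nM final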
HNF4A DNA FP: change in binding of human HNF4 alpha to DNA | P41235 | HNF4a-FITC DNA binding, fluorescence polarization, 1 h | activity change, % at 10 µM | actives 0.3% (n = 360,000) | AID 1224865; in the data active = activity change above about 30%, passing the limit was not always enough
Rpn11 block: Rpn11 (human) deubiquitinase inhibition | O00487 | human 26S proteasome, Ub4-pepOG fluorescence polarization; 20S core pre-blocked with epoxomicin | inhibition, % at 20 µM | actives 0.59% (n = 360,000);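 active = inhibition at 20 µM, scaled to each plate's controls, above about 33%, limit read from the data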
Target sequence (O00487 whole entry, looked up): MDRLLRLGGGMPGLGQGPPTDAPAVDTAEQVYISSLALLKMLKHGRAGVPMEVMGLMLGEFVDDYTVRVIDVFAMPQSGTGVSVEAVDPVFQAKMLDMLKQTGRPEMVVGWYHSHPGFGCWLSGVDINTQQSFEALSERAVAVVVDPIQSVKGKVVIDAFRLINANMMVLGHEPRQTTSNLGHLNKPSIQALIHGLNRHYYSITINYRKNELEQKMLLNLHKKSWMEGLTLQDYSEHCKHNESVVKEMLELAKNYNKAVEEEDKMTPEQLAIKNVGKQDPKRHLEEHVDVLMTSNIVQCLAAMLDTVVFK
Rpn11 confirm: confirmation of human proteasome Rpn11 inhibitors | shares compounds with Rpn11 block | purified human 26S proteasome, Ub4-pepOG fluorescence polarization; proteasome pretreated with epoxomicin | inhibition, % at 20 µM | actives 29% (n = 1,900) | AID 602318
MMP-2 counter: counter-screen for RPN11 inhibitors: inhibition of human MMP-2 | shares compounds with Rpn11 block | recombinant MMP-2, FRET peptide cleavage fluorescence | inhibition, % at 20 µM | actives 4% (n = 1,900);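 also: human MMP-2 activated beforehand with APMA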
Thrombin inh: blocks bovine thrombin, flagging nonselective RPN11 hits; shares compounds with Rpn11 block; bovine thrombin cleavage of Ub4-pepOG, fluorescence polarization; inhibition, % at 20 µM; actives 13% (n = 1,900);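 active = mean inhibition at least 40% at 20 µM, or signal 3 deviations below plate average, so some actives read negative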;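 also: plate controls were thrombin with DMSO for no effect and buffer wells lacking thrombin for full effect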
* marks the source's active call; other numbers are inactive results. Rule as the data show it, unless noted: active = inhibition above about 40%; inactive = the rest.

What do the screens show for `Cc1cc2nc(C3CCCCC3)c(Cc3ccccc3)n2c(C)c1Br`?
Tb MetRS inh: 0.1; Neddylation inh: -9.2; CSN deneddyl inh: -4.6; HNF4A DNA FP: 3.4; Rpn11 block: 4.4

How did COc1ccccc1Cc1c(C2CCCCC2)nc2ccc(C)cn12 do in these assays?
Tb MetRS inh: -0.2; Neddylation inh: 11.5; CSN deneddyl inh: 10.4; HNF4A DNA FP: 2.6; Rpn11 block: 12.8

How did COC(=O)[C@]12CCCCC=C1N(Cc1ccco1)C(=O)[C@H](CC(=O)NCc1ccc(OC)c(OC)c1)C2 do in these assays?
Tb MetRS inh: -1.1; Neddylation inh: -6.2; CSN deneddyl inh: -4.6; HNF4A DNA FP: 2.9

Results for OC(c1ccccc1)C(NCc1ccccc1)c1ccccc1 (stereo unspecified) ?
Tb MetRS inh: -0.3; Neddylation inh: 1.1; CSN deneddyl inh: 1.3; HNF4A DNA FP: -1.6; Rpn11 block: -10.6

What do the screens show for `O=C(/C=C/c1ccc(Br)cc1)c1ccc(NC(=O)c2ccco2)cc1`?
PREPL inh: -15.3; Tb MetRS inh: -0.3; Neddylation inh: -3.5; CSN deneddyl inh: 24.4; HNF4A DNA FP: 4.1; Rpn11 block: 55.3*; Rpn11 confirm: 3.2; MMP-2 counter: -20.5; Thrombin inh: 1.4

What do the screens show for `COc1ccc(C2CC(c3ccccc3)=NN2c2ccc(N)cc2)cc1` (stereo unspecified)?
PREPL inh: 12.2; Tb MetRS inh: -0.6; CSN deneddyl inh: -5.1; HNF4A DNA FP: 18.8; Rpn11 block: 48.2*; Rpn11 confirm: 37.2; MMP-2 counter: 36.3; Thrombin inh: 16.1

How did Cc1ccc(NC(=O)CO/N=C/c2ccc(N(C)C)cc2)cc1 do in these assays?
PREPL inh: 7.8; Tb MetRS inh: 0.4; Neddylation inh: 6.2; CSN deneddyl inh: 50.1*; HNF4A DNA FP: 72.0*; Rpn11 block: 76.7*; Rpn11 confirm: 107.6*; MMP-2 counter: -44.4; Thrombin inh: 95.6*

Results for c1ccc2sc(N3CCOCC3)nc2c1 ?
PREPL inh: -1.1; Tb MetRS inh: -0.4; Neddylation inh: 0.0; CSN deneddyl inh: -1.6; HNF4A DNA FP: 1.1; Rpn11 block: -10.4

How did CCCCOc1nc2ccccc2nc1C(C#N)C(=O)NC1CCCCC1 (stereo unspecified) do in these assays?
PREPL inh: 3.4; Tb MetRS inh: -1.0; Neddylation inh: 9.4; CSN deneddyl inh: 13.8; HNF4A DNA FP: 0.4; Rpn11 block: 56.0*; Rpn11 confirm: -3.0; MMP-2 counter: -23.1; Thrombin inh: -5.3

Results for CC(C)(C)c1ccc(C(O)c2ncc(-c3ccccc3F)[nH]2)cc1 (stereo unspecified) ?
Tb MetRS inh: 0.4; Neddylation inh: 0.2; CSN deneddyl inh: 3.1; HNF4A DNA FP: -1.9; Rpn11 block: -6.5

What do the screens show for `O=C(C[C@H]1C[C@H](C(=O)N2CCCCC2)[C@@]2(CCc3ccccc3)c3[nH]c4cc(-c5ccco5)ccc4c3CCN2C1=O)NCc1cccc(C(F)(F)F)c1`?
Tb MetRS inh: -0.1; CSN deneddyl inh: 17.9; HNF4A DNA FP: 20.4; Rpn11 block: 61.3*; Rpn11 confirm: 11.3; MMP-2 counter: 5.2; Thrombin inh: -29.6

Results for CCCOc1ccc(-c2nn(-c3ccccc3)cc2/C=C2\SC(N)=NC2=O)cc1 ?
PREPL inh: -5.2; Tb MetRS inh: -0.2; CSN deneddyl inh: 0.0; HNF4A DNA FP: 5.9; Rpn11 block: 12.7

What do the screens show for `CC(=O)N(c1ccc2oc(=O)sc2c1)S(=O)(=O)c1cccc2cccnc12`?
PREPL inh: 7.8; Tb MetRS inh: -0.1; Neddylation inh: 1.8; CSN deneddyl inh: 2.6; HNF4A DNA FP: 31.1*; Rpn11 block: 84.9*; Rpn11 confirm: 8.2; MMP-2 counter: 19.3; Thrombin inh: -9.0

What do the screens show for `CCOC(=O)Cc1csc(NC(=O)c2ccc(Cl)nc2)n1`?
PREPL inh: 17.1; Tb MetRS inh: -0.7; Neddylation inh: 1.4; CSN deneddyl inh: 6.4; HNF4A DNA FP: 8.9; Rpn11 block: 36.2*; Rpn11 confirm: 20.7; MMP-2 counter: -33.0; Thrombin inh: -1.4

How did Cc1cc(=O)n2[nH]c(-c3ccsc3-n3c(C)ccc3C)cc2n1 do in these assays?
PREPL inh: 28.6; Tb MetRS inh: -0.4; Neddylation inh: 10.7; CSN deneddyl inh: 41.8; HNF4A DNA FP: -9.7; Rpn11 block: 39.1*; Rpn11 confirm: -7.1; MMP-2 counter: -5.9; Thrombin inh: 12.1

How did COC(=O)c1sc(NC(=O)/C=C/c2ccc(C)cc2)nc1C do in these assays?
PREPL inh: -0.6; Tb MetRS inh: -0.5; CSN deneddyl inh: -11.8; HNF4A DNA FP: 1.6; Rpn11 block: 0.9

How did CCCc1noc(-c2ccc(-c3ccccc3)cc2)n1 do in these assays?
PREPL inh: 5.5; Tb MetRS inh: -0.7; Neddylation inh: 5.6; CSN deneddyl inh: 1.6; HNF4A DNA FP: -35.1; Rpn11 block: 195.8*; Rpn11 confirm: -0.7; MMP-2 counter: -8.8; Thrombin inh: -11.4

How did Cc1cc(N(C)C)ccc1N=Nc1ccc(N)cc1 do in these assays?
PREPL inh: -1.9; Tb MetRS inh: 0.5; Neddylation inh: -143.5; CSN deneddyl inh: 14.3; HNF4A DNA FP: 25.4; Rpn11 block: 47.8*; Rpn11 confirm: 35.2; MMP-2 counter: 5.3; Thrombin inh: 28.4

What do the screens show for `Cn1c(=O)c2cc(NC(=O)Nc3cccnc3)ccc2n1Cc1ccc(Cl)cc1`?
Tb MetRS inh: 1.2; CSN deneddyl inh: 10.5; HNF4A DNA FP: 16.1; Rpn11 block: 45.5*; Rpn11 confirm: 14.1; MMP-2 counter: -16.7; Thrombin inh: 4.2

How did CC(C)NC(=O)C1(C)CN(S(C)(=O)=O)CC(=O)N1CCc1ccccc1 (stereo unspecified) do in these assays?
Tb MetRS inh: 0.2; Neddylation inh: 5.2; CSN deneddyl inh: -6.8; HNF4A DNA FP: -1.3

Results for Cc1cccc(NC(=O)NNC(=O)c2cc(-c3ccccc3Cl)nc3ccccc23)c1 ?
PREPL inh: -25.4; Tb MetRS inh: -1.0; Neddylation inh: -12.7; CSN deneddyl inh: -1.1; HNF4A DNA FP: -0.1; Rpn11 block: -3.2
